Data from ChEMBL document CHEMBL3102701, “Polyandric acid A, a clerodane diterpenoid from the Australian medicinal plant Dodonaea polyandra, attenuates pro-inflammatory cytokine secretion in vitro and in vivo” (J Nat Prod, 2014).
Calls of active or inactive are those of the source. The rule behind the calls is not given here.

Legend:
THP-1 [1] = assay: Antiinflammatory activity in human THP1 cells assessed as inhibition of TPA/ionomycin-induced extracellular TNF-alpha production at 5 uM incubated 1 hr prior to TPA/ionomycin challenge measured after 24 hrs by ELISA; format: functional, cell-based
In short: (§1)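 THP-1 monocytes (100 000/well) in RPMI-1640 preincubated 1 h with test agent, ethanol ≤0.05%. Stimulated with TPA 40 ng/mL/ionomycin 1 μM (final) for 24 h at 37 °C, 5% CO2. Supernatant kept for extracellular cytokines. Washed cells were lysed in ice-cold RIPA with protease inhibitors for intracellular IL-1β and pro-IL-1β. ELISA read-out; n = 6.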

THP-1 [2] = assay: Antiinflammatory activity in human THP1 cells assessed as inhibition of TPA/ionomycin-induced intracellular proIL-1beta level at 5 uM incubated 1 hr prior to TPA/ionomycin challenge measured after 24 hrs by ELISA; format: functional, cell-based; in short: as §1
THP-1 [3] = assay: Antiinflammatory activity in human THP1 cells assessed as inhibition of TPA/ionomycin-induced intracellular IL-1beta level at 5 uM incubated 1 hr prior to TPA/ionomycin challenge measured after 24 hrs by ELISA; format: functional, cell-based; in short: as §1
THP-1 [4] = assay: Antiinflammatory activity in human THP1 cells assessed as inhibition of TPA/ionomycin-induced extracellular IL-1beta level at 5 uM incubated 1 hr prior to TPA/ionomycin challenge measured after 24 hrs by ELISA; format: functional, cell-based; in short: as §1
RAW264.7 [5] = assay: Antiinflammatory activity in mouse RAW264.7 cells assessed as inhibition of LPS-induced NO production at 3 to 30 uM incubated for 1 hr prior to LPS-challenge measured after 24 hrs by Greiss assay; format: functional, cell-based
In short: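 RAW264.7 macrophages (100 000/well) in DMEM preincubated 1 h with test agent at 3 or 30 μM. Stimulated with LPS 1 μg/mL final for 24 h at 37 °C, 5% CO2. Supernatant nitrite measured by Griess reaction (sulfanilic acid and N-naphthylethylenediamine in 5% HCl, 10 min at 37 °C). A540 read against a sodium nitrite standard curve; n = 8.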

[6] = Antiinflammatory activity in human NHEK cells assessed as inhibition of TPA/ionomycin-induced extracellular IL-6 production at 30 uM incubated for 1 hr prior to TPA/ionomycin challenge measured after 24 hrs by ELISA; format: functional
In short: (§2)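 Primary neonatal keratinocytes (passage ≤3) seeded at 10 000/well for 18 h at 37 °C, 5% CO2, then given fresh medium. Preincubated 1 h with test agent, then stimulated with TPA 40 ng/mL/ionomycin 1 μM. Supernatants taken at 6 and 24 h, centrifuged and stored at −80 °C. Extracellular cytokines measured by ELISA; means ± SEM, n = 6.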

[7] = Antiinflammatory activity in human NHEK cells assessed as inhibition of TPA/ionomycin-induced extracellular IL-6 production at 30 uM incubated for 1 hr prior to TPA/ionomycin challenge measured after 6 hrs by ELISA; format: functional; in short: as §2
[8] = Antiinflammatory activity in human NHEK cells assessed as inhibition of TPA/ionomycin-induced extracellular TNF-alpha production at 3 uM incubated for 1 hr prior to TPA/ionomycin challenge measured after 6 hrs by ELISA; format: functional; in short: as §2
[9] = Cytotoxicity against human NHEK cells assessed as cell viability at 30 uM after 24 hrs by MTS assay; format: cell-based
In short: (§3)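 MTS viability: cells at 50 000/well were preincubated 1 h, then serial half-dilutions of test agent were added. After 24 h incubation, MTS reagent was added for 1 h and absorbance read at 492 nm.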

THP-1 [10] = assay: Cytotoxicity against human THP1 cells assessed as cell viability at 30 uM after 24 hrs by MTS assay; format: cell-based; conditions: thp-1, 24 h; in short: as §3
THP-1 [11] = assay: Antiinflammatory activity in human THP1 cells assessed as inhibition of TPA/ionomycin-induced intracellular proIL-1beta level at 30 uM incubated 1 hr prior to TPA/ionomycin challenge measured after 24 hrs by ELISA; format: functional; in short: as §1
THP-1 [12] = assay: Antiinflammatory activity in human THP1 cells assessed as inhibition of TPA/ionomycin-induced intracellular IL-1beta level at 30 uM incubated 1 hr prior to TPA/ionomycin challenge measured after 24 hrs by ELISA; format: functional; in short: as §1
THP-1 [13] = assay: Antiinflammatory activity in human THP1 cells assessed as inhibition of TPA/ionomycin-induced TNF-alpha production at 30 uM incubated 1 hr prior to TPA/ionomycin challenge measured after 24 hrs by ELISA; format: functional; in short: as §1
THP-1 [14] = assay: Antiinflammatory activity in human THP1 cells assessed as inhibition of TPA/ionomycin-induced extracellular IL-1beta level at 3 uM incubated 1 hr prior to TPA/ionomycin challenge measured after 24 hrs by ELISA; format: functional; in short: as §1
THP-1 [15] = assay: Antiinflammatory activity in human THP1 cells assessed as inhibition of TPA/ionomycin-induced extracellular IL-1beta level at 30 uM incubated 1 hr prior to TPA/ionomycin challenge measured after 24 hrs by ELISA; format: functional; in short: as §1
RAW264.7 [16] = assay: Cytotoxicity against mouse RAW264.7 cells assessed as cell viability at <60 uM after 24 hrs by MTS assay; format: cell-based; conditions: raw264.7, 24 h; in short: as §3
[17] = Cytotoxicity against human NHEK cells assessed as cell viability at <60 uM after 24 hrs by MTS assay; format: cell-based; in short: as §3
THP-1 [18] = assay: Cytotoxicity against human THP1 cells assessed as cell viability at <60 uM after 24 hrs by MTS assay; format: cell-based; conditions: thp-1, 24 h; in short: as §3
Mus musculus [19] = assay: Antiinflammatory activity in Balb/C chronic mouse ear edema model assessed as reduction in influx of neutrophils at 0.9 umol/ear administered topically, bid from day 7 to day 10 measured every day during compound administration relative to control; format: functional, organism-based
In short: (§4)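 Chronic TPA ear model in male Balb/C mice: topical dosing at 0.9 μmol/ear in ethanol, twice daily days 7–9 and once on day 10, then euthanasia. 5 mm ear punches were homogenized in 80 mM PBS pH 5.4 with 0.5% HTAB and centrifuged. Supernatant in duplicate was reacted with H2O2 and 18.4 mM tetramethylbenzidine for 3 min at 37 °C. Stopped with sodium acetate pH 3.0; A600 read as neutrophil marker.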

Mus musculus [20] = assay: Antiinflammatory activity in Balb/C chronic mouse ear edema model assessed as reduction in TPA-induced myeloperoxidase accumulation at 0.9 umol/ear administered topically, bid from day 7 to day 10 measured every day during compound administration relative to control; format: functional; design: scale not given: the % may be the effect or the level left; in short: as §4
Mus musculus [21] = assay: Antiinflammatory activity in Balb/C chronic mouse ear edema model assessed as reduction in TPA-induced flaky appearance in ears at 0.9 umol/ear administered topically, bid from day 7 to day 10 measured every day during compound administration relative to control; format: functional, organism-based
Mus musculus [22] = assay: Antiinflammatory activity in Balb/C chronic mouse ear edema model assessed as reduction in TPA-induced scaling in ears at 0.9 umol/ear administered topically, bid from day 7 to day 10 measured every day during compound administration relative to control; format: functional, organism-based
Mus musculus [23] = assay: Antiinflammatory activity in Balb/C chronic mouse ear edema model assessed as reduction in TPA-induced redness in ears at 0.9 umol/ear administered topically, bid from day 7 to day 10 measured every day during compound administration relative to control; format: functional, organism-based
Mus musculus [24] = assay: Antiinflammatory activity in Balb/C chronic mouse ear edema model assessed as reduction in TPA-induced edema at 0.9 umol/ear administered topically, bid from day 7 to day 10 measured every day during compound administration relative to control; format: functional; design: scale not given: the % may be the effect or the level left
In short: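 Male Balb/C mice, 7–9 weeks old, acclimated at least 4 days. 20 μL TPA (125 μg/mL) was applied to inner and outer surfaces of both ears on alternate days from day 0. Test agent at 0.9 μmol/ear in 20 μL ethanol was applied topically to both ears morning and afternoon on days 7–9, with one more dose on day 10 morning. Ear thickness was read with a digital micrometer on days 0–4 and 7–10; means ± SEM, n ≥ 6.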

Mus musculus [25] = assay: Antiinflammatory activity in Balb/C mouse ear edema model assessed as reduction of TPA-induced IL-1beta production at 0.9 umol/ear by ELISA relative to control; format: functional; design: scale not given: the % may be the effect or the level left
In short: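 Acute TPA ear model in male Balb/C mice, killed 6 h after treatment (0.9 μmol/ear topical). 5 mm ear punches were homogenized in 50 mM Tris-HCl pH 7.4/1 mM EDTA with protease inhibitors, then held 15 min on ice with 1% Triton X-100. Spun at 9500g, 4 °C; supernatant assayed by ELISA. Basal untreated-ear levels were subtracted.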

[26] = system: neonatal human epidermal keratinocytes (Homo sapiens); assay: Antiinflammatory activity in human NHEK cells assessed as inhibition of TPA/ionomycin-induced IL-8 production at 0.3 to 30 uM incubated for 1 hr prior to TPA/ionomycin challenge measured after 6 to 24 hrs by ELISA
[27] = system: neonatal human epidermal keratinocytes (Homo sapiens); assay: Antiinflammatory activity in human NHEK cells assessed as inhibition of TPA/ionomycin-induced IL-1alpha production at 0.3 to 30 uM incubated for 1 hr prior to TPA/ionomycin challenge measured after 6 to 24 hrs by ELISA
[28] = system: neonatal human epidermal keratinocytes (Homo sapiens); assay: Antiinflammatory activity in human NHEK cells assessed as inhibition of TPA/ionomycin-induced extracellular TNF-alpha production at 3 uM incubated for 1 hr prior to TPA/ionomycin challenge measured after 24 hrs by ELISA
[29] = system: neonatal human epidermal keratinocytes (Homo sapiens); assay: Antiinflammatory activity in human NHEK cells assessed as inhibition of TPA/ionomycin-induced extracellular TNF-alpha production at 30 uM incubated for 1 hr prior to TPA/ionomycin challenge measured after 6 to 24 hrs by ELISA

Q: What does the source list for `Cc1ccc(S(=O)(=O)/C=C/C#N)cc1`?
A: inhibition (THP-1 [1]): Active; inhibition (THP-1 [2]): Active; inhibition (THP-1 [3]): Active; inhibition (THP-1 [4]): Active

Q: Which inhibition (RAW264.7 [5]) does the source give for `C[C@]1(CCc2ccoc2)[C@H](COC(=O)c2ccccc2)CC[C@@]2(C)C(C(=O)O)=C[C@H](O)C[C@H]12` here?
A: inactive

Q: And the inhibition at 30 µM [6]?
A: 41.5%

Q: What about the inhibition at 30 µM [7] of the same compound?
A: 33.2%

Q: And the inhibition at 3 µM [8]?
A: 26.2%

Q: What about the Activity [9] of the same compound?
A: Non-toxic

Q: What about the Activity (THP-1 [10]) of the same compound?
A: Non-toxic

Q: And the inhibition at 30 µM (THP-1 [11])?
A: 17%

Q: What about the inhibition at 30 µM (THP-1 [12]) of the same compound?
A: 15%

Q: And the inhibition at 30 µM (THP-1 [13])?
A: 19.7%

Q: And the inhibition at 3 µM (THP-1 [14])?
A: 18%

Q: And the inhibition at 30 µM (THP-1 [15])?
A: 26.3%

Q: And the Activity (RAW264.7 [16])?
A: Non-toxic

Q: And the Activity [17]?
A: Non-toxic

Q: And the Activity (THP-1 [18])?
A: Non-toxic

Q: And the Activity (Mus musculus [19])?
A: Active

Q: And the Activity (Mus musculus [20])?
A: 81.5%

Q: And the Activity (Mus musculus [21])?
A: Active

Q: What about the Activity (Mus musculus [22]) of the same compound?
A: Active

Q: What about the Activity (Mus musculus [23]) of the same compound?
A: Active

Q: And the Activity (Mus musculus [24])?
A: 41.1%

Q: And the Activity (Mus musculus [25])?
A: 78%

Q: And the inhibition [26]?
A: inactive

Q: And the inhibition [27]?
A: inactive

Q: What about the inhibition [28] of the same compound?
A: inactive

Q: What about the inhibition [29] of the same compound?
A: inactive

Q: For `CCC(=O)OCC(=O)[C@@]1(OC(=O)CC)[C@@H](C)C[C@H]2[C@@H]3CCC4=CC(=O)C=C[C@]4(C)[C@@]3(F)[C@@H](O)C[C@@]21C` [BETAMETHASONE DIPROPIONATE], which Activity (Mus musculus [20]) is on record?
A: 90%

Q: What about the Activity (Mus musculus [24]) of the same compound?
A: 54.2%
